Holding throughout (details): stereoisomer not certain
One assay addresses T1, OR2W1 (Homo sapiens) (UniProt Q9Y3N9).
T1 sequence (whole entry): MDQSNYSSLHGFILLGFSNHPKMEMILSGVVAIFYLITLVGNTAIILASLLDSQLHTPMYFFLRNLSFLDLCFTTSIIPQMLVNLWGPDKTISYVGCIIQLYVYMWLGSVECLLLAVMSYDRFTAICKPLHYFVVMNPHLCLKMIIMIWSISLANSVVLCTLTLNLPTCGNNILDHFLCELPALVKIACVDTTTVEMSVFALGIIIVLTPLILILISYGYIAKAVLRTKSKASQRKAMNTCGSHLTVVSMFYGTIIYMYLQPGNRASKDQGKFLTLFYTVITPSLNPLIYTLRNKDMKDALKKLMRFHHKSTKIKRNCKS
The gist of the method:
(§1)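 Values were gathered from published papers (main text and supplementary material), with extra details requested from the original authors when needed, and checked for typos and inconsistencies. Each receptor–molecule pair is called responsive (active) if the original authors judged the measured signal statistically different from baseline, and non-responsive (inactive) otherwise. Assay methods varied by source, often transient mammalian cell-line luciferase assays. Recorded details include cell line, G-protein, co-transfected protein and tags.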

In the next assay the target is T2, OR2T7 (Homo sapiens) (UniProt P0C7T2).
T2 sequence (whole entry): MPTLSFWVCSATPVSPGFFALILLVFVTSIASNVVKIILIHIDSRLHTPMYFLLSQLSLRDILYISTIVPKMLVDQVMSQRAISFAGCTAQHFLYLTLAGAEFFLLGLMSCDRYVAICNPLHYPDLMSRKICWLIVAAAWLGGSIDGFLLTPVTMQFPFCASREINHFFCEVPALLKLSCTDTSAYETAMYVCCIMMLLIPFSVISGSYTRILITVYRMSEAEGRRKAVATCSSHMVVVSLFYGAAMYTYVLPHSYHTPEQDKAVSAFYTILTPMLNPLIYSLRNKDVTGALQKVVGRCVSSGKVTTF
The essentials:
as §1

A further assay deals with T3, OR2T8 (Homo sapiens) (UniProt A6NH00).
T3 sequence (whole entry): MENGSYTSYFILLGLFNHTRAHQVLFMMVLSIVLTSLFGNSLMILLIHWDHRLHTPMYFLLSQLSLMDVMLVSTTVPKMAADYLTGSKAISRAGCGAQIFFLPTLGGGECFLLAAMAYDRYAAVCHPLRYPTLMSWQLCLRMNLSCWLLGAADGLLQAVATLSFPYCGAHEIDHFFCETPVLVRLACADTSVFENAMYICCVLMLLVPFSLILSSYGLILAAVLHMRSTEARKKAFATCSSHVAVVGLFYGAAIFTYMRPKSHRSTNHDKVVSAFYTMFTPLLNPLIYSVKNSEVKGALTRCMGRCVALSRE
The essentials: as §1

Another assay has as its target T4, OR2V1 (Homo sapiens) (UniProt Q8NHB1).
T4 sequence (whole entry): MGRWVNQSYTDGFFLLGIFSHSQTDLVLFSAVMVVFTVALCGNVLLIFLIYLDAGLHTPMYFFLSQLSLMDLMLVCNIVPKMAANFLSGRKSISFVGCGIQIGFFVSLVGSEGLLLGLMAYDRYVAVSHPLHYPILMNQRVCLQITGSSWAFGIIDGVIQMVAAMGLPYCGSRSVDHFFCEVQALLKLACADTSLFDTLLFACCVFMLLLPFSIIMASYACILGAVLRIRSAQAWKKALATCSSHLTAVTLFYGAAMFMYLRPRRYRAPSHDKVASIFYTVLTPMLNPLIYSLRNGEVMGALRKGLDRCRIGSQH
The essentials: as §1

The target of another assay is T5, OR2V2 (Homo sapiens) (UniProt Q96R30).
T5 sequence (whole entry): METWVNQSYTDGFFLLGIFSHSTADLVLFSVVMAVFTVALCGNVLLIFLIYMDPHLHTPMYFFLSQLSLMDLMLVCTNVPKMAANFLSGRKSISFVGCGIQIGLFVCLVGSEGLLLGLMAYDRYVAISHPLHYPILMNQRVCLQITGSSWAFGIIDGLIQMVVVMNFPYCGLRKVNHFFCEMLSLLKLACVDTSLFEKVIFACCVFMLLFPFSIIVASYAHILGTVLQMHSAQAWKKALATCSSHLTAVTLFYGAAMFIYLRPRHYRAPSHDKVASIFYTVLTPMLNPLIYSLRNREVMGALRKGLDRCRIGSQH
The gist of the method:
as §1

Another assay has as its target T6, OR2W3 (Homo sapiens) (UniProt Q7Z3T1).
T6 sequence (whole entry): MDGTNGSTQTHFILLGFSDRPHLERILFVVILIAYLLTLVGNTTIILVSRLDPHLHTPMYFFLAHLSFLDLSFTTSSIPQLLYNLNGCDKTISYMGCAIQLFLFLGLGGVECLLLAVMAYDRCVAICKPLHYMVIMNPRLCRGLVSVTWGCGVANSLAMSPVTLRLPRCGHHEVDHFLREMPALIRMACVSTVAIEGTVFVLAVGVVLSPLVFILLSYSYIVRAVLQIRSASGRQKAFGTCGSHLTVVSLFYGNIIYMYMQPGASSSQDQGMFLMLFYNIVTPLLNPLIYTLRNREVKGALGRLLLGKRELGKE
The essentials:
as §1

Another assay concerns the target T7, OR2W5P (Homo sapiens) (UniProt A6NFC9).
T7 sequence (whole entry): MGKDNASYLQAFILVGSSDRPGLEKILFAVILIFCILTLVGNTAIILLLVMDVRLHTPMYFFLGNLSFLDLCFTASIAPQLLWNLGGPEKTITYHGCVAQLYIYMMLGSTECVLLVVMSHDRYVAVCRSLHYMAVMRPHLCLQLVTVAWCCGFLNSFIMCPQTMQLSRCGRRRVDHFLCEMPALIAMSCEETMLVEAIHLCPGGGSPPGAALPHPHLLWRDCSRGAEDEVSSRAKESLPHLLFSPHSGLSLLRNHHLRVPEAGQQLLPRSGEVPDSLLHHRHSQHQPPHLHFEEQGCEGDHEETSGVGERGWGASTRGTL
The gist of the method: as §1

A further assay has as its target T8, OR2Y1 (Homo sapiens) (UniProt Q8NGV0).
T8 sequence (whole entry): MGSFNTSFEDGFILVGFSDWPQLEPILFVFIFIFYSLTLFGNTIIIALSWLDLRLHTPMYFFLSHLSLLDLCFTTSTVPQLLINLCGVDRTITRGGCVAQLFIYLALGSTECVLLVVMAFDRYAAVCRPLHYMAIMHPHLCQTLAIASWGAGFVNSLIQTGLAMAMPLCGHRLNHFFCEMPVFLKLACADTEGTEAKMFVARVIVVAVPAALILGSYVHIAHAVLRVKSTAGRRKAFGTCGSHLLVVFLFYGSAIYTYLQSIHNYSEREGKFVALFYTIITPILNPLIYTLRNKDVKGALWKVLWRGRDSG
The gist of the method:
as §1

A further assay deals with T9, OR2Z1 (Homo sapiens) (UniProt Q8NG97).
T9 sequence (whole entry): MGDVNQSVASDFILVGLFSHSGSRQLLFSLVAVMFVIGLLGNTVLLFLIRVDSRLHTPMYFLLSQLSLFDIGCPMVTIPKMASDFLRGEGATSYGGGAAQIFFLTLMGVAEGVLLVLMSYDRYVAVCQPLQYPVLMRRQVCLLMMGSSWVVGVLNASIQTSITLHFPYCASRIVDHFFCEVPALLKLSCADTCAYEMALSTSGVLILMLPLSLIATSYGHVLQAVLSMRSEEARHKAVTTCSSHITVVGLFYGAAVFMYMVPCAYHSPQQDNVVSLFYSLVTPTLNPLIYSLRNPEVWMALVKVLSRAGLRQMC
The gist of the method:
as §1

The target in the next assay is T10, OR3A1 (Homo sapiens) (UniProt P47881).
T10 sequence (whole entry): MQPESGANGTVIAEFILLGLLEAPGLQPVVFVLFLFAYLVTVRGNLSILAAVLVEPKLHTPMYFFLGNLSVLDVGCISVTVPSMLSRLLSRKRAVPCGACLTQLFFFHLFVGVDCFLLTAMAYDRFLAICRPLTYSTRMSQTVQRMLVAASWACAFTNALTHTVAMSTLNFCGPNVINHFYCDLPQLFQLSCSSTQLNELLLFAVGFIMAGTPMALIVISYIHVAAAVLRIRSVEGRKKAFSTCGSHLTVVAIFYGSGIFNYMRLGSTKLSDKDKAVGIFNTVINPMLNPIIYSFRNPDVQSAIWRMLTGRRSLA
The gist of the method: as §1

The target of the next assay is T11, OR3A2 (Homo sapiens) (UniProt P47893).
T11 sequence (whole entry): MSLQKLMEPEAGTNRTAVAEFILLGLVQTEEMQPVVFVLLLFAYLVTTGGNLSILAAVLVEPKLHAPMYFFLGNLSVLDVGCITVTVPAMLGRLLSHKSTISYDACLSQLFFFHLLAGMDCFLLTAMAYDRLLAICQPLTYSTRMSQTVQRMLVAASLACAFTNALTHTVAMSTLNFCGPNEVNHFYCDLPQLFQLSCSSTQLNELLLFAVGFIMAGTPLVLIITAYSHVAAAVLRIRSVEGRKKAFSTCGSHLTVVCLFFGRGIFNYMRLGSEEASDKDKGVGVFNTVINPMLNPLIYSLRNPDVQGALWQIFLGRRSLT
The gist of the method:
as §1

The target in a further assay is T12, OR3A3 (Homo sapiens) (UniProt P47888).
T12 sequence (whole entry): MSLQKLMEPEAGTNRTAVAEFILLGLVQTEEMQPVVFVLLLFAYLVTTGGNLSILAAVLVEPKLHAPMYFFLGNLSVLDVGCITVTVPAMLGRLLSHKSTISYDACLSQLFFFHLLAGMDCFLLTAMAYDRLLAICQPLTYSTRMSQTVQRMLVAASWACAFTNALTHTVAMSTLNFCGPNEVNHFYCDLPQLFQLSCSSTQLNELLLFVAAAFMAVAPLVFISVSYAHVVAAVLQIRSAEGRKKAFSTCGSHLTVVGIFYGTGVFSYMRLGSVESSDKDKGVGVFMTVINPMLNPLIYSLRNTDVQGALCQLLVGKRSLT
The essentials: as §1

For a further assay, the system named is T13, OR2T6 C23G.
T13 sequence (whole entry): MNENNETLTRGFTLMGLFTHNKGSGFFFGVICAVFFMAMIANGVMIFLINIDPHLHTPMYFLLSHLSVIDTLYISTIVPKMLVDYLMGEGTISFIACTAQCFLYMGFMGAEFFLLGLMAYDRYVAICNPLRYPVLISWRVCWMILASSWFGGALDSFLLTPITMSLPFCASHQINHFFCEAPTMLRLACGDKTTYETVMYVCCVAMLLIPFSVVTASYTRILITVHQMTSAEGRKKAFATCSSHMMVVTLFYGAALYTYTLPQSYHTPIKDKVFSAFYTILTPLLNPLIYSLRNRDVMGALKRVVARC
The essentials: as §1

Another assay has as its system T14, OR2T7.
T14 sequence (whole entry): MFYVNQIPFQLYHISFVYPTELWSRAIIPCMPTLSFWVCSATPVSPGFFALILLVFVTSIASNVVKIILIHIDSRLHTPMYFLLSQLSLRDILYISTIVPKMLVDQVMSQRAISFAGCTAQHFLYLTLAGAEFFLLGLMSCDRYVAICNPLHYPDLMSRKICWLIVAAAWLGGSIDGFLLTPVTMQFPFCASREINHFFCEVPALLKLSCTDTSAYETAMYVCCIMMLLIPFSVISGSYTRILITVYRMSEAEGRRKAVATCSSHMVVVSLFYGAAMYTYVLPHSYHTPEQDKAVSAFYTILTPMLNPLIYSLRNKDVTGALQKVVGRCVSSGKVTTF
The gist of the method:
as §1

The next assay deals with T15, OR2W1 G96V.
T15 sequence (whole entry): T1 sequence (whole entry) with G96V
The gist of the method:
as §1

For a further assay, the system named is T16, OR2Y1.
T16 sequence (whole entry): T8 sequence (whole entry) with V200L
The essentials:
as §1

The next assay has as its system T17, OR3A1.
T17 sequence (whole entry): T10 sequence (whole entry) with R125Q
The gist of the method: as §1

The subject of another assay is T18, OR3A2 R317K.
T18 sequence (whole entry): T11 sequence (whole entry) with R317K
The gist of the method: as §1

Results on seven compounds are retold here after the M2OR odorant receptor database.

Where a chain is given by its changes, count along the chain named.

Regarding `CCC(=O)C(C)S` (centres undefined), the “odorant receptor agonist call” value with OR2W1 (Homo sapiens) was “inactive”.

As for `CCCCCC(S)C(C)CO` (centres undefined), the “odorant receptor agonist call” value in the assay with OR2T7 (Homo sapiens), with OR2T8 (Homo sapiens), in the assay with OR2V1 (Homo sapiens), with OR2V2 (Homo sapiens), in the assay with OR2W1 (Homo sapiens) and with OR2W3 (Homo sapiens) was “inactive” throughout. Also, the “odorant receptor agonist call” value with OR2W5P (Homo sapiens), in the assay with OR2Y1 (Homo sapiens), with OR2Z1 (Homo sapiens), in the assay with OR3A1 (Homo sapiens), with OR3A2 (Homo sapiens) and with OR3A3 (Homo sapiens) was “inactive” each time.

Regarding `CCCCCC1CCCC(=O)O1` (centres undefined), the “odorant receptor agonist call” value in the assay with OR2W1 (Homo sapiens) is “inactive”.

`CCC1OC(=O)C(O)=C1C` (centres undefined): the “odorant receptor agonist call” value in the assay with OR2T6 C23G, in the assay on OR2T7, with OR2T8 (Homo sapiens), in the assay with OR2V1 (Homo sapiens), in the assay with OR2V2 (Homo sapiens) and with OR2W1 (Homo sapiens) was “inactive” throughout. In addition, the “odorant receptor agonist call” value in the assay with OR2W1 G96V, with OR2W3 (Homo sapiens), in the assay with OR2W5P (Homo sapiens), in the assay with OR2Y1 (Homo sapiens), in the assay on OR2Y1 and with OR2Z1 (Homo sapiens) was “inactive” in each case. Further, the “odorant receptor agonist call” value with OR3A1 (Homo sapiens), in the assay with OR3A1, with OR3A2 (Homo sapiens), with OR3A2 R317K and with OR3A3 (Homo sapiens) was “inactive” each time.

As to `CC(=O)c1c(C)c([N+](=O)[O-])c(C(C)(C)C)c([N+](=O)[O-])c1C`, the “odorant receptor agonist call” value in the assay with OR2T7 (Homo sapiens), with OR2T8 (Homo sapiens), with OR2V1 (Homo sapiens), with OR2V2 (Homo sapiens), with OR2W1 (Homo sapiens) and with OR2W3 (Homo sapiens) was “inactive” throughout. Besides, the “odorant receptor agonist call” value in the assay with OR2Y1 (Homo sapiens), in the assay with OR2Z1 (Homo sapiens), with OR3A1 (Homo sapiens), with OR3A2 (Homo sapiens) and in the assay with OR3A3 (Homo sapiens) was “inactive” in each case.

Take `O=C(c1ccccc1)c1ccccc1`: the “odorant receptor agonist call” value with OR2W1 (Homo sapiens) was “active”.

On to `CC1CCCCCCCCCCCCC(=O)C1` (centres undefined), for which the “odorant receptor agonist call” value with OR2T7 (Homo sapiens), in the assay with OR2T8 (Homo sapiens), with OR2V1 (Homo sapiens), in the assay with OR2V2 (Homo sapiens), in the assay with OR2W1 (Homo sapiens) and with OR2W3 (Homo sapiens) was “inactive” in each case. The “odorant receptor agonist call” value with OR2Y1 (Homo sapiens), with OR2Z1 (Homo sapiens), with OR3A1 (Homo sapiens), with OR3A2 (Homo sapiens) and with OR3A3 (Homo sapiens) was “inactive” in each case.
